This note sets out measurements from ChEMBL document CHEMBL1143247, “Vesicular monoamine transporter substrate/inhibitor activity of MPTP/MPP+ derivatives: a structure-activity study” (J Med Chem, 2008).

Data set [1] has as its target Synaptic vesicular amine transporter (Bos taurus, UniProt Q27963). The data set can be described thus: Inhibition of dopamine uptake at VMAT in bovine chromaffin granule ghosts. The procedure, abridged:
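Resealed bovine chromaffin granule ghosts preincubated 10 min at 30 °C in 0.3 M sucrose, 10 mM HEPES, 5 mM Mg-ATP, 5 mM MgSO₄, 100 µg/mL catalase, pH 7.0. Inhibitor then added for 2 min before starting uptake with DA. Aliquots taken at 6 min intervals, pelleted, washed and extracted in 0.1 M HClO₄. Intragranular catecholamines measured by HPLC-EC. Ki obtained by fitting typically 4–5 inhibitor × 6 DA concentrations to a competitive model. Errors are fitting standard errors.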

The target in data set [2] is Synaptic vesicular amine transporter (Bos taurus) (UniProt Q27963). The data set can be described thus: Ratio of Km for dopamine uptake at VMAT in bovine chromaffin granule ghosts to Ki for VMAT in bovine chromaffin granule ghosts. The procedure, abridged: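 Ratio of Km for DA to Ki for the inhibitor. Both were determined on the same ghost preparation for each compound, to normalize day-to-day variation in DA Km between preparations. Ki comes from DA-uptake competition in resealed bovine chromaffin granule ghosts (5 mM Mg-ATP, pH 7.0, 30 °C, HPLC-EC read-out). Km for DA comes from initial uptake rates fitted to Michaelis–Menten.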

Substrate in data set [3]: CN1CC=C(c2ccccc2)CC1
Briefly: (§1) Activity of VMAT in bovine chromaffin granule ghosts assessed as drug uptake. Particulars: Bos taurus. The procedure, abridged:
(§2)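 Resealed bovine adrenal chromaffin granule ghosts, prepared fresh from frozen membrane stores, preincubated 10 min at 30 °C in 0.3 M sucrose, 10 mM HEPES, 5 mM Mg-ATP, 5 mM MgSO₄, 100 µg/mL catalase, pH 7.0. Test substrate added without DA. Aliquots taken at 6 min intervals, diluted into ice-cold sucrose/HEPES, pelleted, washed, extracted with 0.1 M HClO₄. Intragranular substrate measured by HPLC-UV. Km and Vmax come from Michaelis–Menten fits of initial rates at 12 substrate concentrations.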

Substrate in data set [4]: C[n+]1ccc(-c2cccc(O)c2)cc1
Described as §1. Particulars: Bos taurus. The procedure, abridged: as §2

Substrate in data set [5]: C[n+]1ccc(-c2ccccc2)cc1
Described as §1. The conditions noted are these: Bos taurus. The procedure, abridged:
as §2

Substrate in data set [6]: Cc1ccc(-c2cc[n+](C)cc2)cc1
The description is as §1. Particulars: Bos taurus. The procedure, abridged:
as §2

Substrate in data set [7]: COc1ccc(-c2cc[n+](C)cc2)cc1
Described as §1. Particulars: Bos taurus. The procedure, abridged:
as §2

Substrate in data set [8]: C[n+]1ccc(-c2ccc(O)cc2)cc1
The description is as §1. Particulars: Bos taurus. The procedure, abridged: as §2

Turning to `C[n+]1ccc(-c2cccc(C(F)(F)F)c2)cc1`, the Ki (as a rule, the equilibrium dissociation constant of an inhibitor or competing ligand from its target) in data set [1] was found to be 24.6 µM. In addition, the Dopamine Km / inhibitor Ki ratio in data set [2] is 1.8.
The molecule `CN1CC=C(c2ccccc2)CC1` yielded a Ki in data set [1] of 52.5 µM.
On to `C[n+]1cccc(-c2ccc(O)cc2)c1`, for which, in data set [1], affinity was put at a Ki of 338 µM. Further, in data set [2], the Dopamine Km / inhibitor Ki ratio was 0.1.
For `C=C(C[n+]1ccc(-c2cccc(O)c2)cc1)c1ccc(I)cc1` the same measures were 0.4 µM and 55.
In the same order, the values of `CN1CC=C(c2ccc(O)cc2)CC1` are 134 µM and 0.3.
Regarding `C=C(CN1CCC(c2ccccc2)CC1)c1ccccc1`, in data set [1], the Ki stood at 16.4 µM. For the same molecule, the Dopamine Km / inhibitor Ki ratio in data set [2] worked out at 1.8.
For `CN1CC=C(c2ccc(F)cc2)CC1` the same measures were 49.7 µM and 0.9.
For `C=C(C[n+]1ccc(-c2ccc(OC)cc2)cc1)c1ccccc1` the same measures were 2.8 µM and 8.7.
`Cc1ccc(-c2cc[n+](C)cc2)cc1` showed a Ki in data set [1] of 51.8 µM. Besides, in data set [2], the Dopamine Km / inhibitor Ki ratio turned out to be 1.
Consider `Cc1ccccc1C1=CCN(C)CC1`, for which, in data set [1], the affinity, expressed as Ki, was 38.4 µM.
In turn, `Cc1c[n+](C)ccc1-c1ccc(O)cc1` came in with a Ki in data set [1] of 65 µM. The Dopamine Km / inhibitor Ki ratio in data set [2] came out at 0.8.
For `C[n+]1cccc(-c2cccc(O)c2)c1` the same measures were 36.6 µM and 1.2.
In the same order, the values of `C=C(C[n+]1ccc(-c2ccccc2)cc1)c1ccc(-c2ccccc2)cc1` are 4.5 µM and 11.3.
For `CN1CC=C(c2ccccc2N)CC1` the same measures were 193 µM and 0.1.
In the case of `C[N+]1=CC=C(c2ccccc2)CC1`, the affinity in data set [1] corresponds to a Ki of 53 µM. Further, in data set [2], the Dopamine Km / inhibitor Ki ratio is 0.7.
Regarding `C[n+]1ccc(-c2ccccc2)cc1`, the affinity in data set [1] corresponds to a Ki of 92 µM.
For `C=C(C[n+]1ccc(-c2ccc(O)cc2)cc1)c1ccc(Br)cc1`, the Ki in data set [1] was 0.5 µM. Besides, the Dopamine Km / inhibitor Ki ratio in data set [2] worked out at 41.5.
Consider `COc1cc2c(cc1OC)C1CC(=O)C(CC(C)C)CN1CC2` (centres undefined) [TETRABENAZINE], for which, in data set [1], the Ki turned out to be 0.004 µM.
In data set [1], `C[n+]1ccc(-c2cccc(O)c2)cc1` showed a Ki of 2.4 µM. Besides, the Dopamine Km / inhibitor Ki ratio in data set [2] was 9.7.
In the same order, the values of `CN1CC=C(c2cccc(O)c2)CC1` are 25.8 µM and 1.7.
`COC(=O)[C@H]1[C@H]2C[C@@H]3c4[nH]c5cc(OC)ccc5c4CCN3C[C@H]2C[C@@H](OC(=O)c2cc(OC)c(OC)c(OC)c2)[C@@H]1OC` [RESERPINE]: the affinity in data set [1], expressed as Ki, was 0.001 µM.
The molecule `C[n+]1ccc(-c2ccc(O)cc2)cc1` displayed a Ki in data set [1] of 82 µM. Moreover, the Dopamine Km / inhibitor Ki ratio in data set [2] worked out at 0.7.
With `Cc1ccccc1-c1cc[n+](C)cc1`, the affinity in data set [1], expressed as Ki, was 95 µM. Moreover, the Dopamine Km / inhibitor Ki ratio in data set [2] came to 0.3.
In the same order, the values of `C=C(C[n+]1ccc(C2CCCCC2)cc1)c1ccccc1` are 53 µM and 0.7.
In the same order, the values of `C=C(C[n+]1ccc(-c2ccccc2)cc1)c1ccccc1` are 38.4 µM and 0.9.
For `C[n+]1ccc(-c2ccc(Cl)cc2)cc1` the same measures were 7.6 µM and 5.8.
As for `COc1ccc2c3c([nH]c2c1)[C@H]1C[C@H]2[C@H](C[C@@H](O)[C@H](OC)[C@H]2C(=O)O)CN1CC3`, the affinity in data set [1], expressed as Ki, was 10 µM.
Turning to `C=C(CN1CCN(c2ccccc2)CC1)c1ccccc1`, in data set [1], the inhibitory constant (Ki) stood at 1.4 µM. The Dopamine Km / inhibitor Ki ratio in data set [2] worked out at 24.1.
For `C=C(C[n+]1ccc(-c2ccccc2)nc1)c1ccccc1` the same measures were 13.4 µM and 2.7.
For `C[n+]1ccc(-c2ccc(C(F)(F)F)cc2)cc1` the same measures were 33.8 µM and 1.3.
For `C[n+]1ccc(-c2cccc(Cl)c2)cc1` the same measures were 46.3 µM and 1.1.
In data set [1], `C[n+]1ccc(-c2ccc(F)cc2)cc1` returned a Ki of 51.3 µM. Further, the Dopamine Km / inhibitor Ki ratio in data set [2] was 1.
For `COc1ccc(-c2cc[n+](C)cc2)cc1` the same measures were 106 µM and 0.2.
In the same order, the values of `CN1CC=C(c2cccc(Cl)c2)CC1` are 27.7 µM and 1.6.

B1: Synaptic vesicular amine transporter (Bos taurus), Q27963 (protein)
chain: MALSELALLRRLQESRHSRKLILFIVFLALLLDNMLLTVVVPIIPSYLYSIEHEKDALEIQTAKPGLTASAPGSFQNIFSYYDNSTMVTGNSTDHLQGALVHEATTQHMATNSSSASSDCPSEDKDLLNENVQVGLLFASKATVQLLTNPFIGLLTNRIGYPIPMFTGFCIMFISTVMFAFSRTYAFLLIARSLQGIGSSCSSVAGMGMLASVYTDDEERGNAMGIALGGLAMGVLVGPPFGSVLYEFVGKTAPFLVLAALVLLDGAIQLFVLQPSRVQPESQKGTPLTTLLRDPYILIAAGSICFANMGIAMLEPALPIWMMETMCSHKWQLGVAFLPASVSYLIGTNVFGILAHKMGRWLCALLGMIIVGMSILCIPLAKNIYGLIAPNFGVGFAIGMVDSSMMPIMGYLVDLRHVSVYGSVYAIADVAFCMGYAIGPSAGGAIAKAIGFPWLMTIIGIIDILFAPLCFFLRSPPAKEEKMAILMDHNCPIKTKMYTQNSSQSHPIGEDEESESD
In the case of B1, the Km (in general, the concentration of substrate that gives half-maximal velocity) in data set [3] came out at 409 µM; in data set [4] it was 8.4 µM; in data set [5] it was 73 µM; in data set [6], 41.3 µM; in data set [7], 135 µM; in data set [8], 107 µM. In addition, the Vmax – broadly, the rate approached at saturating substrate – in data set [3] stood at 1.7 nmol/mg/min; in data set [4] it was 1.9 nmol/mg/min; in data set [5] it was 1.4 nmol/mg/min; in data set [6], 0.9 nmol/mg/min; in data set [7] it was 1.6 nmol/mg/min; in data set [8], 1.6 nmol/mg/min.
